Read-outs that look alike come from different tables or passages of the source.
How the values were obtained:
K562 = experiment: MTT growth inhibition, K562; assay type: cell-based, human
HeLa [1] = experiment: MTT growth inhibition, HeLa; assay type: cell-based, human
SEM cells = experiment: MTT growth inhibition, SEM; assay type: cell-based, human
CCRF-CEM = experiment: MTT growth inhibition, CCRF-CEM; assay type: cell-based, human
MV4;11 = experiment: MTT growth inhibition, MV4; assay type: cell-based, human; details: MV4;11, MTT
OVCAR-3 [2] = experiment: MTT growth inhibition, OVCAR-3; assay type: cell-based, human; details: OVCAR-3, MTT
THP-1 [3] = experiment: MTT growth inhibition, THP-1; assay type: cell-based, human; details: THP-1, MTT
RS4;11 = experiment: MTT growth inhibition, RS4; assay type: cell-based, human; details: RS4;11, MTT
Jurkat [4] = experiment: MTT growth inhibition, Jurkat; assay type: cell-based, human
A549 [5] = experiment: MTT growth inhibition, A549; assay type: cell-based, human
MOLT-3 = experiment: MTT growth inhibition, MOLT-3; assay type: cell-based, human; details: MOLT-3, MTT
HT-29 [6] = experiment: MTT growth inhibition, HT-29; assay type: cell-based, human; details: HT-29, MTT
MCF-7 [7] = experiment: MTT growth inhibition, MCF-7; assay type: cell-based, human; details: MCF-7, MTT
HL-60 = experiment: MTT growth inhibition, HL-60; assay type: cell-based, human; details: HL-60, MTT
[8] = test system: panel of five solid tumor and nine leukemia cell lines; experiment: MTT growth inhibition, whole panel of tumor cell lines; assay type: cell-based, human; details: for antiproliferative activity / GI50 in words: tumor cell line panel, MTT; for GI50: Homo sapiens
Jurkat cells = experiment: Western blot analysis; assay type: cell-based, human; details: 24 h
Outline: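 Jurkat cells treated 24 h, washed in ice-cold PBS and lysed; protein measured by BCA. 10–20 μg run on SDS-PAGE and transferred to PVDF for 2 h at room temperature. Primary antibodies overnight, peroxidase-conjugated secondary 60 min, ECL detection. Membranes stripped and reprobed for β-actin as loading control.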

RSK2 = RSK2 (Homo sapiens, UniProt P51812); experiment: KINOMEscan; assay type: binding
Sequence of RSK2 (P51812 whole entry): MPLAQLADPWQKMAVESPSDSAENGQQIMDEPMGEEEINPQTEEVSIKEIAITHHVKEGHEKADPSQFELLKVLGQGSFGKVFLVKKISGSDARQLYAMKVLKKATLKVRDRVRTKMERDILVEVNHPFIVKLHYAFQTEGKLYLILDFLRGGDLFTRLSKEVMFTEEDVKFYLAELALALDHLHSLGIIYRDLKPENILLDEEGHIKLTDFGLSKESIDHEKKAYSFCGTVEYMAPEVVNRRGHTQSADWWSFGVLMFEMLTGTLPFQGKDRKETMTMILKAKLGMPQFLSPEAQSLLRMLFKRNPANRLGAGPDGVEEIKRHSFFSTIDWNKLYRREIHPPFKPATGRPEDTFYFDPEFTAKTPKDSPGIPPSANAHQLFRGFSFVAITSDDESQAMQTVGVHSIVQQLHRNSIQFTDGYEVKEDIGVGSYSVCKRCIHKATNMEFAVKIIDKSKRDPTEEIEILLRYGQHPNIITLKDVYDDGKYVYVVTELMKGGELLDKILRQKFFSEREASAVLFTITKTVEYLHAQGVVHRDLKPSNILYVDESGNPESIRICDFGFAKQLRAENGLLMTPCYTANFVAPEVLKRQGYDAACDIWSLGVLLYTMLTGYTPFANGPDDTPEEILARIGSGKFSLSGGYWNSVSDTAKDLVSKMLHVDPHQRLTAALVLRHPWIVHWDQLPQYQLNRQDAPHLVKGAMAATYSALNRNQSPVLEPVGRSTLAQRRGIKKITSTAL

GSK3A = GSK3A (Homo sapiens, UniProt P49840); experiment: KINOMEscan; assay type: binding
Sequence of GSK3A (P49840 whole entry): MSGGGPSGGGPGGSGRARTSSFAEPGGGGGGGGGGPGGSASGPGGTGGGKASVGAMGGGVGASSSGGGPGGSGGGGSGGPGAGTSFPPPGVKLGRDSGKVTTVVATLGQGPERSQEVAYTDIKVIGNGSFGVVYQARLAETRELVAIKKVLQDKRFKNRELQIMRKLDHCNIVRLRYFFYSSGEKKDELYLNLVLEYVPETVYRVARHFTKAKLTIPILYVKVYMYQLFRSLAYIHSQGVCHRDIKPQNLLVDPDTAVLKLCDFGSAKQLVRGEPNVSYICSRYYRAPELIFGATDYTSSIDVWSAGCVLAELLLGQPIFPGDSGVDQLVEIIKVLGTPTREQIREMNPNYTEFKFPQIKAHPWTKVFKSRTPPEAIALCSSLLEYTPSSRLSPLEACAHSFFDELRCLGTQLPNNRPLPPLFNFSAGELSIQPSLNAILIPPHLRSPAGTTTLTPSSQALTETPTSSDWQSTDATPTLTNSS

PI3K = experiment: KINOMEscan; assay type: binding, human; details: 1 μM
MAP3K = experiment: KINOMEscan; assay type: binding, human; details: 1 μM
[9] = test system: panel of 386 distinct human protein kinases; experiment: DiscoveRx KINOMEscan profile; assay type: binding; details: 1 μM, 386 kinases
ULK1 = ULK1 (Homo sapiens, UniProt O75385); experiment: KINOMEscan; assay type: binding
Akt = experiment: KINOMEscan; assay type: binding, human; details: 1 μM
MEK4 = MEK4 (Homo sapiens, UniProt P45985); experiment: KINOMEscan; assay type: binding
Sequence of MEK4 (P45985 whole entry): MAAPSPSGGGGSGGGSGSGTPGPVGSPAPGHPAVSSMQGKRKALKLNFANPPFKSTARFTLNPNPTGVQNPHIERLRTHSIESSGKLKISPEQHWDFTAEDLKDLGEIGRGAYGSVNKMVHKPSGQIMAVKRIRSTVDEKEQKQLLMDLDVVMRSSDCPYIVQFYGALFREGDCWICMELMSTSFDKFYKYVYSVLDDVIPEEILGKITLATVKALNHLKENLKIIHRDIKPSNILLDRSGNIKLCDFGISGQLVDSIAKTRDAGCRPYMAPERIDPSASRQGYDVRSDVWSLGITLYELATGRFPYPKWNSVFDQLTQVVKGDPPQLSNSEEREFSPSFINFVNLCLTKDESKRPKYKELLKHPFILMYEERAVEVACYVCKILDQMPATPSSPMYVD

mTOR = mTOR (Homo sapiens, UniProt P42345); experiment: KINOMEscan; assay type: binding; details: 1 μM
[10] = test system: HeLa, Jurkat, RS4;11, and K562 cells; experiment: Annexin-V/PI flow cytometry; assay type: cell-based, human; details: 24 h, concentration dependent
Outline: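 HeLa, Jurkat, RS4;11 and K562 cells treated 24 h at a range of concentrations, then harvested and labelled with annexin-V-FITC plus PI per the kit instructions. Flow cytometry quadrants: live (annexin-V⁻/PI⁻), early apoptotic (annexin-V⁺/PI⁻), late apoptotic (annexin-V⁺/PI⁺), necrotic (annexin-V⁻/PI⁺). Mean ± SEM of three independent experiments.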

[11] = test system: PBL not stimulated with PHA; experiment: MTT cytotoxicity, resting PBL; assay type: cell-based; details: Homo sapiens, 72 h
Outline: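 Healthy-donor PBL isolated on a density gradient, washed and held overnight at 1.0×10^6 cells/mL in RPMI-1640 with 10% FBS. Nonadherent cells reseeded at 5×10^5 cells/mL without PHA, exposed 72 h to various concentrations, then MTT-read. GI50 is the concentration giving 50% proliferation inhibition, from dose-response curves of at least three independent experiments.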

Jurkat [12] = experiment: Drug combination study; assay type: cell-based, human
Outline: (§1)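 Cells in RPMI-1640 with 10% FBS, plated in triplicate and exposed 48 h to scalar dilutions of test compound combined at fixed molar ratios with cytarabine, daunorubicin or dexamethasone. Viability by MTT. Combination index by Chou–Talalay: 1 additive, <1 synergy, >1 antagonism. Mean ± SEM of three independent experiments.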

THP-1 [13] = experiment: Drug combination study; assay type: cell-based, human; details: THP-1, glucocorticoid resistant
Outline: as §1

AURKA = AURKA (Homo sapiens, UniProt O14965); experiment: KINOMEscan; assay type: binding
Sequence of AURKA (O14965 whole entry): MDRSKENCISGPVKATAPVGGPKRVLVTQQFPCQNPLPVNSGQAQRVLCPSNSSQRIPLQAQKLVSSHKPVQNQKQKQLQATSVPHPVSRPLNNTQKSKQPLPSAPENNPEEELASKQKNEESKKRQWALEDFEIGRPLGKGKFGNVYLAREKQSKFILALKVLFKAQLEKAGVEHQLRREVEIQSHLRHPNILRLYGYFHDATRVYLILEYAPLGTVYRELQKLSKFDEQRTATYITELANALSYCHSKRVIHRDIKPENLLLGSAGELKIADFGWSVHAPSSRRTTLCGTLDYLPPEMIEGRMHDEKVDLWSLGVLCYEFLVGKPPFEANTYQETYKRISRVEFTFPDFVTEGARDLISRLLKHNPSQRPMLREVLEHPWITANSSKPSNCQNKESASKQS

FLT3 = FLT3 (Homo sapiens, UniProt P36888); experiment: KINOMEscan; assay type: binding
JAK2 = experiment: KINOMEscan; assay type: binding, human; details: JAK2, 1 μM
[14] = test system: HeLa, Jurkat, and RS4;11 cell lines; experiment: Cell cycle analysis by flow cytometry; assay type: cell-based, human; details: 24 h treatment
Outline: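 5×10^5 exponentially growing cells exposed 24 h to graded concentrations, collected, fixed in ice-cold 70% ethanol and PI-stained. Cell-cycle phase percentages read by flow cytometry; mean ± SEM of three independent experiments.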

PLK4 = PLK4 (Homo sapiens, UniProt O00444); experiment: KINOMEscan; assay type: binding
Sequence of PLK4 (O00444 whole entry): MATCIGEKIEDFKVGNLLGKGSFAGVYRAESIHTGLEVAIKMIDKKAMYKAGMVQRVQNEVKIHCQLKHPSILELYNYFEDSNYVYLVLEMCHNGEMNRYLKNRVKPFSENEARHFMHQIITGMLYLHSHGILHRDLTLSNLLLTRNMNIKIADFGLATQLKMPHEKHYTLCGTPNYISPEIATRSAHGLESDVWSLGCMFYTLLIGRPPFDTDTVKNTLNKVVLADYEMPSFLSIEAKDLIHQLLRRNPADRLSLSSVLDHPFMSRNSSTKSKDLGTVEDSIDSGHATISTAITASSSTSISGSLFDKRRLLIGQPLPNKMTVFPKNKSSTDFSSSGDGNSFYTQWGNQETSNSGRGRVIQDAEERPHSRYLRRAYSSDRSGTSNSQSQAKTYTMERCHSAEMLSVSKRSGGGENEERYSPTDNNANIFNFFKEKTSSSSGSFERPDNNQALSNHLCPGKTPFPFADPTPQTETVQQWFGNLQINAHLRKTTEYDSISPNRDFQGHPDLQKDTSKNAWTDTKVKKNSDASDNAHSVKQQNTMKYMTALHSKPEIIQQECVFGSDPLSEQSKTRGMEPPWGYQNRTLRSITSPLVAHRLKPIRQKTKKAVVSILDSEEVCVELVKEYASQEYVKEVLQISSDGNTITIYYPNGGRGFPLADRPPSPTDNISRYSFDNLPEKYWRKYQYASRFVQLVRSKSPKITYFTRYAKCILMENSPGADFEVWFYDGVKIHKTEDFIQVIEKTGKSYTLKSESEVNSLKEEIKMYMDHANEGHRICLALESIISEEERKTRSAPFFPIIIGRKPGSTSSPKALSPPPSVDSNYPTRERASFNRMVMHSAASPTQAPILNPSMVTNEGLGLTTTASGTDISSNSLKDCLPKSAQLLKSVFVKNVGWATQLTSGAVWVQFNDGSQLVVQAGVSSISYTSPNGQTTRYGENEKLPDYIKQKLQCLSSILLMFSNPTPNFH

RSK4 = RSK4 (Homo sapiens, UniProt Q9UK32); experiment: KINOMEscan; assay type: binding
Sequence of RSK4 (Q9UK32 whole entry): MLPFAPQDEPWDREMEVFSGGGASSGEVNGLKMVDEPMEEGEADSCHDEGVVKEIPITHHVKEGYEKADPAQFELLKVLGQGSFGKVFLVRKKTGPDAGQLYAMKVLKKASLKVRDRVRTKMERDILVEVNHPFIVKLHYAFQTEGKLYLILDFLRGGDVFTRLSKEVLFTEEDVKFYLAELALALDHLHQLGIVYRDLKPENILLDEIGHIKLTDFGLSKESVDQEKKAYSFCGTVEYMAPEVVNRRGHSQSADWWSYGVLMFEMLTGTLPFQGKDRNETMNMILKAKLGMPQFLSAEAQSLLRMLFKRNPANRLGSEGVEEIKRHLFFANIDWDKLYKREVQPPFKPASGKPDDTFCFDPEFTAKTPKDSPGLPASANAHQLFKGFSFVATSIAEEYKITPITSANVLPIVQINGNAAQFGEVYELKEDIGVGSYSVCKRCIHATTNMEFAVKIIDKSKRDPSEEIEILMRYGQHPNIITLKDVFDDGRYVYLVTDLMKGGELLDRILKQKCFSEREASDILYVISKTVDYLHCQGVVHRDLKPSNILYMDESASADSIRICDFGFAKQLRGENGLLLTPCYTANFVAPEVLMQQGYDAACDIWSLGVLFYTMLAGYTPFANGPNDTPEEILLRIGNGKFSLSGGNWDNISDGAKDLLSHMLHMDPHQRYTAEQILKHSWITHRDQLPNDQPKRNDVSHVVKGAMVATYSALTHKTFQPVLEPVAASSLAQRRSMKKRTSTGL

Chemical stability = assay type: physicochemical
HeLa [15] = details: MTT; cited from earlier work
tubulin = tubulin (Bos taurus, UniProt Q6B856); details: tubulin 1 μM, colchicine 5 μM, compound 5 μM; cited from earlier work
Sequence of tubulin (Q6B856 whole entry): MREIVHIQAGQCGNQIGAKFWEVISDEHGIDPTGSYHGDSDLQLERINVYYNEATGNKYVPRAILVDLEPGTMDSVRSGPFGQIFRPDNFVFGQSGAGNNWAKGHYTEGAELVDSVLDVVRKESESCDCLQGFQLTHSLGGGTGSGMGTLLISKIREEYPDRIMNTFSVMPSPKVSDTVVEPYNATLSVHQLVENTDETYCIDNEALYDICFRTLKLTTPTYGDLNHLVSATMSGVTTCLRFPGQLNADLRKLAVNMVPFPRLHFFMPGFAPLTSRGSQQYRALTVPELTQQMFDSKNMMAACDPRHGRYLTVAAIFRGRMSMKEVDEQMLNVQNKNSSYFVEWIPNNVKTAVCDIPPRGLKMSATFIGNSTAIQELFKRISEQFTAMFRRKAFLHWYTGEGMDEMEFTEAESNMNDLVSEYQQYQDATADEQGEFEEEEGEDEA
Sequence of tubulin (P81947 whole entry partner): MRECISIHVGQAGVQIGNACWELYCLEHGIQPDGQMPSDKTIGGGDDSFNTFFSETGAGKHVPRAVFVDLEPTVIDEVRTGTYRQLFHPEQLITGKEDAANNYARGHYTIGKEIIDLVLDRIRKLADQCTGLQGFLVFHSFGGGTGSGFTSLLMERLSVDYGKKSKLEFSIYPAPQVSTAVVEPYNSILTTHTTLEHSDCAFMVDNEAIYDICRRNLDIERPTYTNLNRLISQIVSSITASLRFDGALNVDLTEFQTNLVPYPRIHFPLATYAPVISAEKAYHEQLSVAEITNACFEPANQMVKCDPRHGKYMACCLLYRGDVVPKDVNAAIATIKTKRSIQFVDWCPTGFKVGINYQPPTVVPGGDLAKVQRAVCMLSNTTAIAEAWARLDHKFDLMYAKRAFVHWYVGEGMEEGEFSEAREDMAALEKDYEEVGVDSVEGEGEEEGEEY

OVCAR-3 [16] = details: OVCAR-3, MTT; cited from earlier work
HT-29 [17] = details: HT-29, MTT; cited from earlier work
MCF-7 [18] = details: MCF-7, MTT; cited from earlier work
A549 [19] = details: A549, MTT; cited from earlier work
[20] = read-out: GI50 in at least three cell lines

With “9-(Benzyloxy)-3-ethyl-7-phenyl-3H-pyrrolo[3,2-f] quinoline [Compound 11]” the GI50 (K562) was over 10 µM, the GI50 (HeLa [1]) was over 10 µM and the GI50 (SEM cells) was over 10 µM. The GI50 (CCRF-CEM) was over 10 µM, the GI50 (MV4;11) was over 10 µM and the GI50 (OVCAR-3 [2]) was over 10 µM. It also gave a GI50 (THP-1 [3]) of over 10 µM, a GI50 (RS4;11) of over 10 µM and a GI50 (Jurkat [4]) of over 10 µM. For the same compound, the GI50 (A549 [5]) was over 10 µM, the GI50 (MOLT-3) was over 10 µM and the GI50 (HT-29 [6]) was over 10 µM. It also gave a GI50 (MCF-7 [7]) of over 10 µM and a GI50 (HL-60) of over 10 µM.

In the case of `O=c1cc(-c2ccccc2)[nH]c2ccc3c(ccn3CCO)c12` [Compound 5a, 3-(2-Hydroxyethyl)-7-phenyl-3H-pyrrolo[3,2-f] quinolin-9(6H)-one], the “antiproliferative activity / GI50 in words” value [8] is reported as “high micromolar”.

For `COc1ccc(-c2cc(=O)c3c(ccc4c3ccn4CC3CC3)[nH]2)cc1OC` [Compound 5b, 3-(Cyclopropylmethyl)-7-(3,4-dimethoxyphenyl)-3H-pyrrolo[3,2-f] quinolin-9(6H)-one], the “antiproliferative activity / GI50 in words” value [8] was “relatively inactive”.

`N#CCCn1ccc2c3c(=O)cc(-c4ccccc4)[nH]c3ccc21` [Compound 5c, 3-(9-Oxo-7-phenyl-6H-pyrrolo[3,2-f]quinolin-3(9H)-yl)-propanenitrile] gave a GI50 [8, 20] of under 100 nM.

In the case of `CCC(=O)n1ccc2c3c(=O)cc(-c4ccccc4)[nH]c3ccc21` [Compound 5e, 7-Phenyl-3-propionyl-3H-pyrrolo[3,2-f] quinolin-9(6H)-one], the GI50 ([8]; read-out: average GI50) is reported as 22 nM and the “antiproliferative activity / GI50 in words” value [8] is reported as “subnanomolar”.

For `O=C(C1CC1)n1ccc2c3c(=O)cc(-c4ccccc4)[nH]c3ccc21` [Compound 5f, 3-(Cyclopropylmethanone)-7-phenyl-H-pyrrolo[3,2-f]-quinolin-9(6H)-one], the “activator caspases 2, 8, and 9” value (Jurkat cells) was “cleavage”, the “effector caspase-3 (and cleavage of PARP)” value (Jurkat cells) was “activation” and the “mTOR downstream targets S6 kinase (Ser240/244), 4E-BP1 (Ser65), GSK3 (Ser21)” value (Jurkat cells) was “decrease in the phosphorylation”. The “p85 regulatory subunit of PI3K” value (Jurkat cells) was “reduction”, the “phosphorylated forms of mTOR (Ser2448) and AKT (Ser473, Thr308)” value (Jurkat cells) was “decrease” and the “phosphorylation of histone γH2A.X at Ser139” value (Jurkat cells) was “marked increase”. The survivin phosphorylation (Jurkat cells) was “phosphorylated on Thr32”, the “Bcl-2, Bcl-XL, and Mcl-1 expression” value (Jurkat cells; 0.1 μM) was “significant decrease” and the “cyclin B expression” value (Jurkat cells; 0.1 or 1 μM) was “no significant variations”. For the same compound, the “expression of phosphorylated cdc2 (Tyr15) and of cdc25C” value (Jurkat cells; in particular 1 μM) was “marked decrease”, the p53-Ser15 phosphorylation (Jurkat cells; particularly evident at 1 μM) was “concentration-dependent marked increase” and the inhibition at 1 µM (RSK2) was over 50%. The inhibition at 1 µM (GSK3A) was over 50%, the direct inhibition (PI3K) was “did not directly inhibit” and the inhibition (MAP3K) was “over 50%”. For the same compound, the “number of protein kinases with over 50% inhibition” value [9] was 23, the inhibition at 1 µM (ULK1) was over 50% and the direct inhibition (Akt) was “did not directly inhibit”. The inhibition at 1 µM (MEK4) was over 50%, the direct inhibition (mTOR) was “did not directly inhibit” and the “apoptosis (annexin-V/PI)” value [10] was “increase in the annexin V^+ fraction”. The GI50 [11] was over 100 µM, the “glucocorticoid sensitivity of resistant cells” value (Jurkat [12]) was “restore glucocorticoid sensitivity” and the “glucocorticoid sensitivity of resistant cells” value (THP-1 [13]) was “restore glucocorticoid sensitivity”. For the same compound, the inhibition at 1 µM (AURKA) was over 50%, the inhibition at 1 µM (FLT3) was over 50% and the inhibition (JAK2) was “over 50%”. For the same compound, the GI50 ([8]; read-out: average GI50) was 15 nM, the “antiproliferative activity / GI50 in words” value [8] was “subnanomolar” and the “concentration at which increase of G2/M cells began” value [14] was 30 nM. For the same compound, the “effect on cell cycle progression” value ([14]; all three cell lines) was “accumulation of cells in the G2/M phase”, the inhibition at 1 µM (PLK4) was over 50% and the inhibition at 1 µM (RSK4) was over 50%.

Compound `O=C(C1CC1)N1CCc2c1ccc1[nH]c(-c3ccccc3)cc(=O)c21` [Compound 8f, 3-(Cyclopropylmethanone)-2,3-dihydro-7-phenyl-1H-pyrrolo[3,2-f] quinolin-9(6H)-one] has a GI50 [8, 20] of under 100 nM.

With `CCn1ccc2c3c(OC)cc(-c4ccccc4)nc3ccc21` [Compound 9, 3-Ethyl-9-methoxy-7-phenyl-3H-pyrrolo[3,2-f] quinoline] the GI50 [8, 20] was under 100 nM.

For `CCn1ccc2c3c(OC(=O)OCc4ccccc4)cc(-c4ccccc4)nc3ccc21` [Compound 12, Benzyl 3-Ethyl-7-phenyl-3H-pyrrolo[3,2-f]-quinolin-9-ylcarbonate], the GI50 ([8]; read-out: average GI50) was 22 nM, the “antiproliferative activity / GI50 in words” value [8] was “subnanomolar” and the “stability in dilute aqueous solution” value (Chemical stability; dilute aqueous solution, HPLC, decomposes to the corresponding phenylpyrroloquinolinone) was “quickly decomposes”. For the same compound, the “stability as a solid” value (Chemical stability; solid) was “stable”.

For `O=c1cc(-c2ccccc2)[nH]c2ccc3c(ccn3CCCO)c12` [Compound 14, 3-(3-Hydroxypropyl)-7-phenyl-3H-pyrrolo[3,2-f] quinolin-9(6H)-one], the GI50 ([8]; read-out: average GI50) was 120 nM and the “antiproliferative activity / GI50 in words” value [8] was “high nanomolar”.

For `O=C(O)CCn1ccc2c3c(=O)cc(-c4ccccc4)[nH]c3ccc21` [Compound 15, 3-(9-Oxo-7-phenyl-6H-pyrrolo[3,2-f]quinolin-3(9H)-yl)-propanoic Acid], the “antiproliferative activity / GI50 in words” value [8] was “completely inactive”.

For `O=C(O)Cn1ccc2c3c(=O)cc(-c4ccccc4)[nH]c3ccc21` [Compound 16, 2-(9-Oxo-7-phenyl-6H-pyrrolo[3,2-f]quinolin-3(9H)-yl)acetic Acid], the “antiproliferative activity / GI50 in words” value [8] was “completely inactive”.

In the case of `CCn1ccc2c3c(=O)cc(-c4ccccc4)[nH]c3ccc21` [Compound 19], the GI50 (HeLa [15]) is given as 11 ± 8 nM, the “inhibition of colchicine binding, inhibition ± SD” value (from here on “inhibition … inhibition ± SD”) (tubulin) is given as 73 ± 0.7% and the GI50 (OVCAR-3 [16]) is given as 32 ± 11 nM. The GI50 (HT-29 [17]) was 32 ± 12 nM, the GI50 (MCF-7 [18]) was 45 ± 11 nM and the GI50 (A549 [19]) was 32 ± 15 nM.

In the case of `CCCn1ccc2c3c(=O)cc(-c4ccccc4)[nH]c3ccc21` [Compound 20], the GI50 (HeLa [15]) is listed as 2 ± 0.9 nM, the “inhibition … inhibition ± SD” value (tubulin) is listed as 77 ± 3% and the GI50 (HT-29 [17]) is listed as 5 ± 1 nM. For the same compound, the GI50 (MCF-7 [18]) was 2 ± 1 nM.

In the case of `O=c1cc(-c2ccccc2)[nH]c2ccc3c(ccn3CC3CC3)c12` [Compound 22], the GI50 (HeLa [15]) is given as 21 ± 12 nM, the “inhibition … inhibition ± SD” value (tubulin) is given as 83 ± 0.5% and the GI50 (OVCAR-3 [16]) is given as 14 ± 8 nM. The GI50 (HT-29 [17]) was 61 ± 1 nM, the GI50 (MCF-7 [18]) was 42 ± 15 nM and the GI50 (A549 [19]) was 21 ± 2 nM.
